Reference: ChEMBL document CHEMBL4422684, “Identification of novel lysine demethylase 5-selective inhibitors by inhibitor-based fragment merging strategy” (Bioorg Med Chem, 2019)
Activity calls are given as the source filed them. The rule behind the calls is not given here.

Key:
[1] = system: A549; experiment: Growth inhibition of human A549 cells at 50 uM after 72 hrs by Alamar blue staining based fluorescence assay; type: functional, cell-based
In short: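 A549 or MDA-MB-231 cells seeded at 2 × 10^3 per well, left 24 h at 37 °C, then given compounds in medium for 72 h at 37 °C, 5% CO2. AlamarBlue added for a further 3 h at 37 °C; fluorescence read at ex 540/em 590 nm and % growth calculated from it. A549 in RPMI1640/10% FBS; MDA-MB-231 in L-15 with 2 mM glutamine/10% FBS.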

[2] = molecular target: T1, Lysine-specific demethylase 4A (Homo sapiens) (UniProt O75164); experiment: Inhibition of human N-terminal His-tagged KDM4A (1 to 350 residues) expressed in Escherichia coli at 25 uM using H3(21-44)-K36(Me3)-GK(Biotin)/2-OG as substrate measured after 1 hr by Alphalisa assay relative to control
T1 sequence (whole entry): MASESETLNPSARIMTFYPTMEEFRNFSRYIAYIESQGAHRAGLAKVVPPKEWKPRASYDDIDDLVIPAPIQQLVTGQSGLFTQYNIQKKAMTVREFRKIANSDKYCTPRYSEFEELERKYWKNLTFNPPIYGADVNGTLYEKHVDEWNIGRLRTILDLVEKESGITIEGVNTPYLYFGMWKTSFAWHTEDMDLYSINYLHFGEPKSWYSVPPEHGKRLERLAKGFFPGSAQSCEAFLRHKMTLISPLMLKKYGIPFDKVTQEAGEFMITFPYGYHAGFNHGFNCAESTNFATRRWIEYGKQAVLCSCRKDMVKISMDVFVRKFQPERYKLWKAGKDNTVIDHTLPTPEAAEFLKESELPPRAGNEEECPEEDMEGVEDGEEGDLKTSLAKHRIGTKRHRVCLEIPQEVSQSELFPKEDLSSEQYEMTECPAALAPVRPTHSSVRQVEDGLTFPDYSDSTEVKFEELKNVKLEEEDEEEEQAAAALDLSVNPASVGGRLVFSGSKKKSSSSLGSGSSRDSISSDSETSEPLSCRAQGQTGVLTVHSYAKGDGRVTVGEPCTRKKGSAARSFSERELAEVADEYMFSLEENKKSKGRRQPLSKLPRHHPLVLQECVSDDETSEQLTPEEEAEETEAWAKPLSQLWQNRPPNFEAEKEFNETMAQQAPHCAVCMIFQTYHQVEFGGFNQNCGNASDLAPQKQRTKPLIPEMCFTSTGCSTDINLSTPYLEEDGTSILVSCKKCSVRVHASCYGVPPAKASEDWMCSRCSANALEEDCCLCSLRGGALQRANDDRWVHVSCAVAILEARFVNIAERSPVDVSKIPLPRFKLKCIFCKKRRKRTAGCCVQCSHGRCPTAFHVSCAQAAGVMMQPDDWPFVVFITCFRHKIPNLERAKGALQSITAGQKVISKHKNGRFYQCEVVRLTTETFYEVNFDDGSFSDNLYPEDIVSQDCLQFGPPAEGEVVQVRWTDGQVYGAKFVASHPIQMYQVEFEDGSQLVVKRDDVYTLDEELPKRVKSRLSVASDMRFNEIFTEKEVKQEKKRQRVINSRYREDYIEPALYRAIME
In short: (§1)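 AlphaLISA demethylase assay in 50 mM HEPES pH 7.5, 0.1% BSA, 0.01% Tween 20 with DMSO. Enzyme and inhibitor combined, then peptide plus 2-OG (50 µM), Fe(II) (5 µM) and ascorbate (100 µM) in the added mix; 1 h at room temperature with shaking.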

[3] = molecular target: T2, Lysine-specific demethylase 5A (Homo sapiens, UniProt P29375); experiment: Inhibition of human C-terminal FLAG-tagged KDM5A (1 to 1090 residues) expressed in baculovirus infected Sf9 insect cells at 25 uM using H3(1-21)K4(Me3)-GGK(Biotin)/2-OG as substrate measured after 1 hr by Alphalisa assay relative to control; in short: as §1
T2 sequence (P29375 whole entry, the tested form may be a part): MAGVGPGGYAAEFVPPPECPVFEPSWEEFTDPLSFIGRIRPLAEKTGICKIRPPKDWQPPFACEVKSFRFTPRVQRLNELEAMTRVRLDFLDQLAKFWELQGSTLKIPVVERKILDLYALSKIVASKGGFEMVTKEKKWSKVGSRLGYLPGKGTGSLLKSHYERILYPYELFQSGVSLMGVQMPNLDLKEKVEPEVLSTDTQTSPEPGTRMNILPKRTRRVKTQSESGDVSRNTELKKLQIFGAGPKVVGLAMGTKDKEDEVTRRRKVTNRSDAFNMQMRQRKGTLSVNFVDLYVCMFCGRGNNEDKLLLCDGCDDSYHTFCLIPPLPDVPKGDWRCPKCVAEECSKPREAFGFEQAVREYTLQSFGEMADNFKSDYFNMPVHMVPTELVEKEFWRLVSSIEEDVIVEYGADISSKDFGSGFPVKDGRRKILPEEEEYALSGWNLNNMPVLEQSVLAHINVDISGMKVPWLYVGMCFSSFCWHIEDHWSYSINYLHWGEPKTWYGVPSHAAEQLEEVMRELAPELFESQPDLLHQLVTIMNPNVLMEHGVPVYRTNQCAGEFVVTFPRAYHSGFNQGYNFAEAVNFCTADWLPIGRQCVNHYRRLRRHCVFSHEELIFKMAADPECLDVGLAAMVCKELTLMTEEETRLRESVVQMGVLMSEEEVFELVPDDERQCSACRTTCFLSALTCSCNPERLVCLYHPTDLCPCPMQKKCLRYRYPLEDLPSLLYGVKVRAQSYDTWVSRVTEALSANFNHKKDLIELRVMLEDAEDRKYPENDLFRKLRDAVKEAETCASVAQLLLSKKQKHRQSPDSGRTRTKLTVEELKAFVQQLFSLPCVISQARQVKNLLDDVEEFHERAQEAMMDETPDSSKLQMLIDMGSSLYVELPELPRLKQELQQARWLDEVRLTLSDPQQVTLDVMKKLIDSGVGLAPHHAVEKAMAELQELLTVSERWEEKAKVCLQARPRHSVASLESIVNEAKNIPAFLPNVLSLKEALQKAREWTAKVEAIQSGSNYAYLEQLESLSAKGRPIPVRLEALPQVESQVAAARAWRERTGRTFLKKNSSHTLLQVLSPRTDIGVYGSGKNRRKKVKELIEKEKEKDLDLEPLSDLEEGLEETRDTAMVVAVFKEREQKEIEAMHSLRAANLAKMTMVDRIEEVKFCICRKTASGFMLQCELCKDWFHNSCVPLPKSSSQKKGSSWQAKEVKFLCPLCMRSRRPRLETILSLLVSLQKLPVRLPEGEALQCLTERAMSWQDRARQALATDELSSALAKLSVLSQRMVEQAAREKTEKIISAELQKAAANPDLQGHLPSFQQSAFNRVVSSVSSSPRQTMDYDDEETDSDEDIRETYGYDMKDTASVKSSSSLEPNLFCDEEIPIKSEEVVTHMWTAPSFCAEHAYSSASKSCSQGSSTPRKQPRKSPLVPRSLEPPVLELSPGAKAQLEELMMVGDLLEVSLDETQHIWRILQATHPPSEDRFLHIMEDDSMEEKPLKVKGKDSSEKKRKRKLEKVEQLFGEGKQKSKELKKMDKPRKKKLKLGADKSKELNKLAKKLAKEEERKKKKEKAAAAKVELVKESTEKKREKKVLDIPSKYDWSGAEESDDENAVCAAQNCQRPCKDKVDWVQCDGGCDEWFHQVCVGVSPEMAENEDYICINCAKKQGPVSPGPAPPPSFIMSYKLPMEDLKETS

[4] = molecular target: T3, Lysine-specific demethylase 6B (Homo sapiens, UniProt O15054); experiment: Inhibition of human C-terminal FLAG-tagged KDM6B (1043 to end residues) expressed in baculovirus infected Sf9 insect cells at 25 uM using H3(21-44)-K27(Me3)-GK(Biotin)/2-OG as substrate measured after 1 hr by Alphalisa assay relative to control; in short: as §1
T3 sequence (O15054 whole entry): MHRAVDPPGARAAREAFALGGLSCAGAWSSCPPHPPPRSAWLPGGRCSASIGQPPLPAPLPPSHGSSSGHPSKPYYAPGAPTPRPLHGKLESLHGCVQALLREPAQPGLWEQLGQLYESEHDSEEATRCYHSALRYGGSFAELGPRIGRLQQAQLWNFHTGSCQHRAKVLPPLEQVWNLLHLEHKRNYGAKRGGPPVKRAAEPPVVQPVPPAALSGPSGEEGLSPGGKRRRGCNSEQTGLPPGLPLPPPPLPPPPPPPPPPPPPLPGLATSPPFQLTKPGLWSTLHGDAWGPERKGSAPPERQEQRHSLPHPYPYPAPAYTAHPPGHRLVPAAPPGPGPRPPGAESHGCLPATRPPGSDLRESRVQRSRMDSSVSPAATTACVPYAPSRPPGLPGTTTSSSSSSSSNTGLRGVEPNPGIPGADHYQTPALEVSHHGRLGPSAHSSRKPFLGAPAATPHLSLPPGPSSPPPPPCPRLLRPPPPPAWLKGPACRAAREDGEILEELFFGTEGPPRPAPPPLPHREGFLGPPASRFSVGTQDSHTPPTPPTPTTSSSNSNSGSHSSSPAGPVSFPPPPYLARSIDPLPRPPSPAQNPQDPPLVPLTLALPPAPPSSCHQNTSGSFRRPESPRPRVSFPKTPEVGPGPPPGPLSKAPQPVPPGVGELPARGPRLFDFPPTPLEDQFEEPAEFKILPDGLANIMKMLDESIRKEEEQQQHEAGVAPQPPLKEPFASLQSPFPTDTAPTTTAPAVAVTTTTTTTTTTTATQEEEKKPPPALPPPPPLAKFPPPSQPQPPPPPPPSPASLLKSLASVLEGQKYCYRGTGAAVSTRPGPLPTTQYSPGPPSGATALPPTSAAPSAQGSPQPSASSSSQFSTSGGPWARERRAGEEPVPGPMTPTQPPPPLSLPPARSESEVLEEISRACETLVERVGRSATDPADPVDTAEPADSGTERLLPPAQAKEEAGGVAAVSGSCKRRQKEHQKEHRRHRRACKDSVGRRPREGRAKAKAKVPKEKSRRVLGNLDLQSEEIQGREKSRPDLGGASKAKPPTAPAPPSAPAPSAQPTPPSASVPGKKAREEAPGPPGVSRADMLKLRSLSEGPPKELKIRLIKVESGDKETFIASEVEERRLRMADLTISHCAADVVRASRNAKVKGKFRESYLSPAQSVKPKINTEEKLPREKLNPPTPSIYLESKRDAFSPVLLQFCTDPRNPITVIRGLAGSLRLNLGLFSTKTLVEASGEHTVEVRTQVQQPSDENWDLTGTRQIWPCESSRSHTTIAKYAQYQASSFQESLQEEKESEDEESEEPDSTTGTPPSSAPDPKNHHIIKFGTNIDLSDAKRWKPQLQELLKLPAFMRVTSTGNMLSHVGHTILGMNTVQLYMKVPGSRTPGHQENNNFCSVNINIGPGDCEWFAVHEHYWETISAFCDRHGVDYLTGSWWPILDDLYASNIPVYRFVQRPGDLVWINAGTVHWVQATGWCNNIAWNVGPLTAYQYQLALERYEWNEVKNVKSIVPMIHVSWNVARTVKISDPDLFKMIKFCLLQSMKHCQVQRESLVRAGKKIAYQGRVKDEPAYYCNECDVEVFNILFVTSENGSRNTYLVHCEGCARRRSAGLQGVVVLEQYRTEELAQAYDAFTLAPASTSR

[5] = molecular target: T3, Lysine-specific demethylase 6B; experiment: Inhibition of human C-terminal FLAG-tagged KDM6B (1043 to end residues) expressed in baculovirus infected Sf9 insect cells using H3(21-44)-K27(Me3)-GK(Biotin)/2-OG as substrate measured after 1 hr by Alphalisa assay; in short: as §1
[6] = system: A549; experiment: Inhibition of KDM6 in human A549 cells assessed as increase in […] levels up to 25 uM after 48 hrs by Western blot analysis; type: cell-based
In short: (§2)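 A549 cells (5 × 10^5 per 2 mL well, RPMI1640 with 10% heat-inactivated FBS) exposed 48 h to compounds at 1, 5 or 25 µM. SDS lysates normalised by BCA, separated on 5-20% SDS-PAGE, blotted to PVDF, blocked in 5% milk/TBS-T, probed for H3K4me3, H3K9me3, H3K27me3 and total H3, detected by HRP chemiluminescence.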

[7] = molecular target: T2, Lysine-specific demethylase 5A; experiment: Potency index, ratio of CPI-455 IC50 to test compound IC50 for human C-terminal FLAG-tagged KDM5A (1 to 1090 residues) expressed in baculovirus infected Sf9 insect cells
[8] = molecular target: T4, Lysine-specific demethylase 4A (Homo sapiens, UniProt O75164); experiment: Inhibition of human N-terminal His-tagged KDM4A (1 to 350 residues) expressed in Escherichia coli using H3(21-44)-K36(Me3)-GK(Biotin)/2-OG as substrate measured after 1 hr by Alphalisa assay; in short: as §1
T4 sequence (O75164 whole entry): T1 sequence (whole entry)

[9] = molecular target: Histone lysine demethylase PHF8 (Homo sapiens, UniProt Q9UPP1); experiment: Inhibition of human N-terminal FLAG-tagged KDM7B (2 to 525 residues) expressed in baculovirus infected Sf9 insect cells at 25 uM using H3(1-21)K9(Me2)-GGK(Biotin)/2-OG as substrate measured after 1 hr by Alphalisa assay relative to control; in short: as §1
Histone lysine demethylase PHF8, sequence (Q9UPP1 whole entry, the tested form may be a part): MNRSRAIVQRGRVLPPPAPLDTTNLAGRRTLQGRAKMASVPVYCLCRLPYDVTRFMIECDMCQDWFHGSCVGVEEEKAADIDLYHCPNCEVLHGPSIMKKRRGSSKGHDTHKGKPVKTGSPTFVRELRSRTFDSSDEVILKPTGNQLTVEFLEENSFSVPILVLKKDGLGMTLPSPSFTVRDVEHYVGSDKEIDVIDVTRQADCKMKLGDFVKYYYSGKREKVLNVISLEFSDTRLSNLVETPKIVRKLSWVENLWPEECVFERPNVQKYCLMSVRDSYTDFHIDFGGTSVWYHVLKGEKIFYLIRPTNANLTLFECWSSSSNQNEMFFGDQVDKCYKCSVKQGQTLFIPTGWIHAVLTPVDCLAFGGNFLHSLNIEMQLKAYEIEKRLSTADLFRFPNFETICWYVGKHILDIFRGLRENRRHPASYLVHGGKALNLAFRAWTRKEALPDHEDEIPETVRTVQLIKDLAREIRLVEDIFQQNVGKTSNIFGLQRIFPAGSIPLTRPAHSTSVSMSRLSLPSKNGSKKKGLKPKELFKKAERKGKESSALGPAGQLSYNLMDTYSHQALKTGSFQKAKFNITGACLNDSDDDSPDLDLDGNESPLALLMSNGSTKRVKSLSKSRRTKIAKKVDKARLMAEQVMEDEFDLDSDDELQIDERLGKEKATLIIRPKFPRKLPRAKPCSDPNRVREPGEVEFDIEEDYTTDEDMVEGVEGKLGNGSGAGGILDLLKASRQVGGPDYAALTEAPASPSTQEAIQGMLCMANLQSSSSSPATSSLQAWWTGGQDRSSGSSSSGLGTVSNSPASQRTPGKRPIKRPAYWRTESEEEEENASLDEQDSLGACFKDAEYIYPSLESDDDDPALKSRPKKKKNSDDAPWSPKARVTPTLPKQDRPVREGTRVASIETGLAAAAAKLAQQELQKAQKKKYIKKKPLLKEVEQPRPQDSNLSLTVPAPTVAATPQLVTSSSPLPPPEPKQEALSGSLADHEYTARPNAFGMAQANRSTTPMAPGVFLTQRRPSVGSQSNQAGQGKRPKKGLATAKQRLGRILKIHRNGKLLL

[10] = system: A549; experiment: Inhibition of KDM4 in human A549 cells assessed as increase in H3K9me3 levels up to 25 uM after 48 hrs by Western blot analysis; type: cell-based; in short: as §2

| inhibition [2] | inhibition [3] | inhibition [4] | IC50 [5] | Ratio IC50 [7] | IC50 [8] | inhibition [9] | SMILES | growth inhibition (GI) [1] | inhibition [6] | inhibition [10] |
| --- | --- | --- | --- | --- | --- | --- | --- | --- | --- | --- |
| 35.9% | 100% | 69.1% | 14.3 µM |  |  |  | CC(C)c1c(-c2ccccc2)[nH]c2c(C#N)cnn2c1=O | inactive |  |  |
|  | 89.9% |  |  |  |  |  | CCCCCN(C)CCCCC(=O)N(O)CCC(=O)O |  |  |  |
|  |  |  | > 50 µM | 22 | 25 µM | 12.1% | CCCCCCN(C)Cc1ccc(-c2[nH]c3c(C#N)cnn3c(=O)c2C(C)C)cc1 | Active | inactive | inactive |
| 32.4% |  |  |  |  |  | 11.8% | CCCCCCN(C)CCc1ccc(-c2[nH]c3c(C#N)cnn3c(=O)c2C(C)C)cc1 | Active | inactive | inactive |
